Reference: ChEMBL document CHEMBL1764953, “Discovery of orally active carboxylic acid derivatives of 2-phenyl-5-trifluoromethyloxazole-4-carboxamide as potent diacylglycerol acyltransferase-1 inhibitors for the potential treatment of obesity and diabetes” (J Med Chem, 2011)
Converted amounts (≈) assume the structure as drawn. The source made the active and inactive calls. No cut-off for these calls is given here.

Experiments:
Rattus norvegicus [1] = experiment: Antiobesity activity in diet-induced obese rat assessed as decrease in food intake at 3 mg/kg, po administered once daily for 3 weeks; assay type: functional; design: scale not given: the % may be the effect or the level left
Summary of the method: (§1)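 Male DIO rats, 19 weeks old, on high fat diet for 12 weeks, dosed po once daily with Klucel (hydroxypropyl cellulose) suspension for 22 days; 10 rats per group. Body weight followed throughout; daily food intake recorded on days 1–3, 8, 9, 15 and 16, values averaged per group.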

Rattus norvegicus [2] = experiment: Antiobesity activity in diet-induced obese rat assessed as decrease in food intake at 1 mg/kg, po administered once daily for 3 weeks; assay type: functional; design: scale not given: the % may be the effect or the level left; summary of the method: as §1
[3] = Cmax in diet-induced obese rat at 1 mg/kg, po administered once daily for 3 weeks; assay type: ADME, organism-based; design: dose 1 mg/kg, route oral; conditions: in vivo
Rattus norvegicus [4] = experiment: Antiobesity activity in diet-induced obese rat assessed as reduction in body weight gain at 1 mg/kg, po administered once daily for 3 weeks; assay type: functional; design: scale not given: the % may be the effect or the level left; summary of the method: as §1
Rattus norvegicus [5] = experiment: Antiobesity activity in diet-induced obese rat assessed as reduction in body weight gain at 0.3 mg/kg, po administered once daily for 3 weeks; assay type: functional; design: scale not given: the % may be the effect or the level left; summary of the method: as §1
[6] = Oral bioavailability in Beagle dog at 10 mg/kg; assay type: ADME, organism-based, Canis lupus familiaris; conditions: in vivo
Summary of the method: (§2)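 Plasma extracted by acetonitrile precipitation and quantified by LC-MS/MS (5.0–5000 ng/mL); noncompartmental PK; bioavailability relative to 5 mg/kg iv; mean of n = 3.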

Rattus norvegicus [7] = experiment: Antiobesity activity in diet-induced obese rat assessed as reduction in body weight gain at 3 mg/kg, po qd; assay type: functional; design: scale not given: the % may be the effect or the level left
Summary of the method: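 Male DIO rats given 3 mg/kg po once daily for 1 week, with body weight gain followed. At study end, rats were fasted 4 h and challenged with corn oil 5 mL/kg; plasma triglycerides were measured 4 h later and compared with the vehicle group.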

[8] = Oral bioavailability in Hanover Wistar rat at 10 mg/kg; assay type: ADME, organism-based; conditions: in vivo
Summary of the method: (§3)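 Hanover Wistar rats (n = 3) with jugular/femoral cannulae, oral gavage of a 2 mg/mL suspension in 2% Klucel LF with 0.1% Tween 80; femoral-vein sampling, EDTA plasma, acetonitrile precipitation, LC-MS/MS (5.0–5000 ng/mL), noncompartmental analysis; F relative to 5 mg/kg iv; mean of n = 3.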

[9] = Tmax in Beagle dog at 10 mg/kg, po; assay type: ADME, organism-based, Canis lupus familiaris; design: dose 10 mg/kg, route oral; conditions: in vivo
Summary of the method: (§4)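 Oral gavage to rats (jugular/femoral vein-cannulated, femoral vein blood sampling) or beagle dogs, n = 3, as a 2 mg/mL suspension in 2% Klucel LF with 0.1% Tween 80 in water. Plasma extracted by acetonitrile protein precipitation and quantified by LC-MS/MS (linear 5.0–5000 ng/mL). Noncompartmental analysis; mean of 3.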

[10] = Tmax in Hanover Wistar rat at 10 mg/kg, po; assay type: ADME, organism-based; design: dose 10 mg/kg, route oral; conditions: in vivo; summary of the method: as §4
[11] = Cmax in Beagle dog at 10 mg/kg, po by LC-MS/MS; assay type: ADME, organism-based, Canis lupus familiaris; design: dose 10 mg/kg, route oral; conditions: in vivo; summary of the method: as §2
[12] = Cmax in Hanover Wistar rat at 10 mg/kg, po by LC-MS/MS; assay type: ADME, organism-based; design: dose 10 mg/kg, route oral; conditions: in vivo; summary of the method: as §3
[13] = Extrapolated AUC in Beagle dog at 10 mg/kg, po; assay type: ADME, organism-based, Canis lupus familiaris; design: dose 10 mg/kg, route oral; conditions: in vivo; summary of the method: as §2
[14] = Extrapolated AUC in Hanover Wistar rat at 10 mg/kg, po; assay type: ADME, organism-based; design: dose 10 mg/kg, route oral; conditions: in vivo; summary of the method: as §3
[15] = Half life in Beagle dog at 5 mg/kg, iv; assay type: ADME, organism-based, Canis lupus familiaris; design: dose 5 mg/kg, route intravenous; conditions: in vivo
Summary of the method: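 Plasma levels by protein precipitation with acetonitrile and LC-MS/MS (linear range 5.0–5000 ng/mL); noncompartmental analysis; mean of n = 3.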

[16] = Clearance in Hanover Wistar rat at 5 mg/kg, iv; assay type: ADME, organism-based; design: dose 5 mg/kg, route intravenous; conditions: in vivo
Summary of the method: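 Hanover Wistar rats (n = 3) cannulated in jugular and femoral veins, dosed iv 5 mg/kg via jugular vein as a solution in 2% DMA, 15% PEG400, 77% of 28% HPβCD in pH 7 PBS. Femoral-vein blood, EDTA plasma, acetonitrile precipitation, LC-MS/MS, noncompartmental analysis; mean of n = 3.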

[17] = Volume of distribution in Beagle dog at 5 mg/kg, iv; assay type: ADME, organism-based, Canis lupus familiaris; design: dose 5 mg/kg, route intravenous; conditions: in vivo
[18] = Volume of distribution in Hanover Wistar rat at 5 mg/kg, iv; assay type: ADME, organism-based; design: dose 5 mg/kg, route intravenous; conditions: in vivo
Cytochrome P450 2D6 = Cytochrome P450 2D6 (Homo sapiens, UniProt P10635); experiment: Inhibition of CYP2D6; assay type: ADME
hERG = hERG (Homo sapiens, UniProt Q12809); experiment: Inhibition of human ERG-mediated current expressed in CHO cells by patch clamp method; assay type: cell-based; conditions: CHO cells expressing human ERG
Summary of the method: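 hERG-transfected CHO cells on automated whole-cell patch clamp at a holding potential of −80 mV; 1 s depolarizing pulse at 0.1 Hz; tail current measured at −40 mV. Sequence: 0.3% DMSO vehicle, three ascending log-interval concentrations up to 30 μM or the solubility limit, then 1 μM E-4031. At least 3 cells per compound; data normalized to vehicle and fitted with the Hill equation.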

[19] = target: T1, Diacylglycerol O-acyltransferase 1 (Homo sapiens, UniProt O75907); experiment: Inhibition of human DGAT1 expressed in baculovirus infected insect cells after 1 hr using palmitoyl-1-14C-coenzyme A by phospholipid flashplate assay
T1 sequence (O75907 whole entry): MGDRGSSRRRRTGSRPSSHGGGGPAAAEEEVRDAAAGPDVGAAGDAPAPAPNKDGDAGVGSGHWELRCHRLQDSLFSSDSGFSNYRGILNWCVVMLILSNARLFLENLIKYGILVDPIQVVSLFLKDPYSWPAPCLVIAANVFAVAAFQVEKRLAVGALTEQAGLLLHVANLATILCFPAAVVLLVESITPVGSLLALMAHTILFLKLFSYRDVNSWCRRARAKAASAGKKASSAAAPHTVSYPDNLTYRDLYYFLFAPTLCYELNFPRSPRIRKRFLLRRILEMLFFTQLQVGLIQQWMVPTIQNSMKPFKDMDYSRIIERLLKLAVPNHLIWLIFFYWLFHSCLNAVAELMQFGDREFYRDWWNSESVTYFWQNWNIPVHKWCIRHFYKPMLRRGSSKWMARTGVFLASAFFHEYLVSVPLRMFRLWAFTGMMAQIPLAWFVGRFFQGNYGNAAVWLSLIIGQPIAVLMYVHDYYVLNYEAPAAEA

[20] = Solubility of the compound at mp 217 degC; assay type: physicochemical
Rattus norvegicus [21] = experiment: Antidiabetic activity in diet-induced obese Sprague-Dawley rat assessed as effect on insulin level at 0.3 mg/kg, po administered once daily for 3 weeks measured after 30 mins by OGTT; assay type: functional, organism-based; design: dose 0.3 mg/kg
Summary of the method: (§5)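 DIO rats (n = 10/group) on high fat diet, dosed po once daily in Klucel suspension for 3 weeks. On day 21 an oral glucose challenge of 2 g/kg was given, and plasma insulin was measured at the 30 min time point.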

Rattus norvegicus [22] = experiment: Antidiabetic activity in diet-induced obese Sprague-Dawley rat assessed as effect on insulin level at 1 mg/kg, po administered once daily for 3 weeks measured after 30 mins by OGTT; assay type: functional, organism-based; design: dose 1 mg/kg; summary of the method: as §5
Rattus norvegicus [23] = experiment: Antidiabetic activity in diet-induced obese Sprague-Dawley rat assessed as effect on insulin level at 3 mg/kg, po administered once daily for 3 weeks measured after 30 mins by OGTT; assay type: functional, organism-based; design: dose 3 mg/kg; summary of the method: as §5
[24] = target: T1, Diacylglycerol O-acyltransferase 1; experiment: Inhibition of human DGAT1 expressed in CHO-K1 cells after 1 hr using 14C palmitic acid

Sequence of hERG (Q12809 whole entry): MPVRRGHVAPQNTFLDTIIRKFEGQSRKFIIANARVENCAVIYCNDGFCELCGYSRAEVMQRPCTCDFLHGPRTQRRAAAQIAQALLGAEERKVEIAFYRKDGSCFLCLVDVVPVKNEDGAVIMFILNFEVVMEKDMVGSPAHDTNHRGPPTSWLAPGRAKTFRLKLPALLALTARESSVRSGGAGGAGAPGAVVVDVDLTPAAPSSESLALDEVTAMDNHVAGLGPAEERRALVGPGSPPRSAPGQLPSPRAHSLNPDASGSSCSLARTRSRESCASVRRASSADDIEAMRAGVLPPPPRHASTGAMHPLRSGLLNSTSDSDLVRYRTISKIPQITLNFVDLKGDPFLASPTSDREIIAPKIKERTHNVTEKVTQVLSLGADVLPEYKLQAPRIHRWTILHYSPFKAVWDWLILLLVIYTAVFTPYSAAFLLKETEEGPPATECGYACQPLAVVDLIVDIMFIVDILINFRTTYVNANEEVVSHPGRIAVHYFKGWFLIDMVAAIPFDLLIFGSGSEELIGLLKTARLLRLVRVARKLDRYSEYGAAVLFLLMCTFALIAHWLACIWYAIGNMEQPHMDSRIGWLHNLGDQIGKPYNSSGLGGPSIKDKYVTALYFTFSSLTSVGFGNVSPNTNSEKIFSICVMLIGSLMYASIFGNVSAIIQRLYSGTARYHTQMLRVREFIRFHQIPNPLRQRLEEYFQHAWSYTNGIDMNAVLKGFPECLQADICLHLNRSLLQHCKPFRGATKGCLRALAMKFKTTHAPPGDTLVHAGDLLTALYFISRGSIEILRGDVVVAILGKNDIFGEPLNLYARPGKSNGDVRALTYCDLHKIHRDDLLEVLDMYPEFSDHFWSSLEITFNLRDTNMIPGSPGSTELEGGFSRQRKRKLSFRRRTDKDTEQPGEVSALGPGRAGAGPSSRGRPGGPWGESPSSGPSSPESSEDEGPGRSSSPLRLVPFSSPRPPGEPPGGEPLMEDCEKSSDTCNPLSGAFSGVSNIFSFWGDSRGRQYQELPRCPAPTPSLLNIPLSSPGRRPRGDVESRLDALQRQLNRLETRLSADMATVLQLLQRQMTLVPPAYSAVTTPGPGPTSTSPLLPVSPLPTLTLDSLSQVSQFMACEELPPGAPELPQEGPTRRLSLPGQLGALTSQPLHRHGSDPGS
Sequence of Cytochrome P450 2D6 (P10635 whole entry): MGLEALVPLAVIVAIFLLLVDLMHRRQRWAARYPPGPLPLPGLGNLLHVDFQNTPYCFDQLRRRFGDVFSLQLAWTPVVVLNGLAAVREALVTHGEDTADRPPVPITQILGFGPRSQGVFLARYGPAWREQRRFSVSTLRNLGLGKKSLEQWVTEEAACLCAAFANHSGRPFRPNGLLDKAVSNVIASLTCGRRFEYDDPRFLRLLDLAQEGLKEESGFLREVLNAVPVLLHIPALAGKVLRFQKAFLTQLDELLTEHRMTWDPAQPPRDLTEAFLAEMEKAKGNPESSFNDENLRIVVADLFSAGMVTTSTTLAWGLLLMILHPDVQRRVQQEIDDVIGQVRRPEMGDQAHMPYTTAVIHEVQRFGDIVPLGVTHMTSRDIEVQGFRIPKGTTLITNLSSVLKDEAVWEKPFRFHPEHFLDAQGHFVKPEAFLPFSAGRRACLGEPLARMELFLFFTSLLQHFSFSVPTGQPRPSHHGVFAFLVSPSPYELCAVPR

Cmax [3]: 4.8 µM
bioavailability [6]: 33%
bioavailability [8]: 73%
Tmax [9]: 2 h
Tmax [10]: 12 h
Cmax [11]: 4.7 µM
Cmax [12]: 34.8 µM
AUC [13]: 77.9 µM·h
AUC [14]: 567 µM·h
half-life [15]: 5.3 h
clearance [16]: 0.38 mL/min/kg
Vd [17]: 0.38 L/kg
Vd [18]: 0.27 L/kg
IC50 (Cytochrome P450 2D6): > 50000 nM
IC50 [19]: 57 nM
solubility [20]: 15.4 µg/mL (≈ 27 µM)
EC50 [24]: 493 nM
Structure (SMILES): O=C(Nc1ccc(C2CCN(C(=O)[C@H]3CC[C@H](C(=O)O)CC3)CC2)cc1)c1nc(-c2ccccc2)oc1C(F)(F)F
Activity (Rattus norvegicus [1]): 27%
Activity (Rattus norvegicus [2]): 19%
Activity (Rattus norvegicus [4]): 6%
Activity (Rattus norvegicus [5]): 5%
Activity (Rattus norvegicus [7]): 4%
IC20 (hERG): 30000 nM
Activity (Rattus norvegicus [21]): inactive
Activity (Rattus norvegicus [22]): inactive
Activity (Rattus norvegicus [23]): inactive
